{"source": "paper PMC5524211", "about": "(Nuclear medicine and biology, 2017)", "key": {"[1]": {"system": "ATR", "details": "cited from earlier work"}, "[2]": {"molecular_target": "ATR (Homo sapiens, UniProt Q13535)", "sequence (Q13535 whole entry)": "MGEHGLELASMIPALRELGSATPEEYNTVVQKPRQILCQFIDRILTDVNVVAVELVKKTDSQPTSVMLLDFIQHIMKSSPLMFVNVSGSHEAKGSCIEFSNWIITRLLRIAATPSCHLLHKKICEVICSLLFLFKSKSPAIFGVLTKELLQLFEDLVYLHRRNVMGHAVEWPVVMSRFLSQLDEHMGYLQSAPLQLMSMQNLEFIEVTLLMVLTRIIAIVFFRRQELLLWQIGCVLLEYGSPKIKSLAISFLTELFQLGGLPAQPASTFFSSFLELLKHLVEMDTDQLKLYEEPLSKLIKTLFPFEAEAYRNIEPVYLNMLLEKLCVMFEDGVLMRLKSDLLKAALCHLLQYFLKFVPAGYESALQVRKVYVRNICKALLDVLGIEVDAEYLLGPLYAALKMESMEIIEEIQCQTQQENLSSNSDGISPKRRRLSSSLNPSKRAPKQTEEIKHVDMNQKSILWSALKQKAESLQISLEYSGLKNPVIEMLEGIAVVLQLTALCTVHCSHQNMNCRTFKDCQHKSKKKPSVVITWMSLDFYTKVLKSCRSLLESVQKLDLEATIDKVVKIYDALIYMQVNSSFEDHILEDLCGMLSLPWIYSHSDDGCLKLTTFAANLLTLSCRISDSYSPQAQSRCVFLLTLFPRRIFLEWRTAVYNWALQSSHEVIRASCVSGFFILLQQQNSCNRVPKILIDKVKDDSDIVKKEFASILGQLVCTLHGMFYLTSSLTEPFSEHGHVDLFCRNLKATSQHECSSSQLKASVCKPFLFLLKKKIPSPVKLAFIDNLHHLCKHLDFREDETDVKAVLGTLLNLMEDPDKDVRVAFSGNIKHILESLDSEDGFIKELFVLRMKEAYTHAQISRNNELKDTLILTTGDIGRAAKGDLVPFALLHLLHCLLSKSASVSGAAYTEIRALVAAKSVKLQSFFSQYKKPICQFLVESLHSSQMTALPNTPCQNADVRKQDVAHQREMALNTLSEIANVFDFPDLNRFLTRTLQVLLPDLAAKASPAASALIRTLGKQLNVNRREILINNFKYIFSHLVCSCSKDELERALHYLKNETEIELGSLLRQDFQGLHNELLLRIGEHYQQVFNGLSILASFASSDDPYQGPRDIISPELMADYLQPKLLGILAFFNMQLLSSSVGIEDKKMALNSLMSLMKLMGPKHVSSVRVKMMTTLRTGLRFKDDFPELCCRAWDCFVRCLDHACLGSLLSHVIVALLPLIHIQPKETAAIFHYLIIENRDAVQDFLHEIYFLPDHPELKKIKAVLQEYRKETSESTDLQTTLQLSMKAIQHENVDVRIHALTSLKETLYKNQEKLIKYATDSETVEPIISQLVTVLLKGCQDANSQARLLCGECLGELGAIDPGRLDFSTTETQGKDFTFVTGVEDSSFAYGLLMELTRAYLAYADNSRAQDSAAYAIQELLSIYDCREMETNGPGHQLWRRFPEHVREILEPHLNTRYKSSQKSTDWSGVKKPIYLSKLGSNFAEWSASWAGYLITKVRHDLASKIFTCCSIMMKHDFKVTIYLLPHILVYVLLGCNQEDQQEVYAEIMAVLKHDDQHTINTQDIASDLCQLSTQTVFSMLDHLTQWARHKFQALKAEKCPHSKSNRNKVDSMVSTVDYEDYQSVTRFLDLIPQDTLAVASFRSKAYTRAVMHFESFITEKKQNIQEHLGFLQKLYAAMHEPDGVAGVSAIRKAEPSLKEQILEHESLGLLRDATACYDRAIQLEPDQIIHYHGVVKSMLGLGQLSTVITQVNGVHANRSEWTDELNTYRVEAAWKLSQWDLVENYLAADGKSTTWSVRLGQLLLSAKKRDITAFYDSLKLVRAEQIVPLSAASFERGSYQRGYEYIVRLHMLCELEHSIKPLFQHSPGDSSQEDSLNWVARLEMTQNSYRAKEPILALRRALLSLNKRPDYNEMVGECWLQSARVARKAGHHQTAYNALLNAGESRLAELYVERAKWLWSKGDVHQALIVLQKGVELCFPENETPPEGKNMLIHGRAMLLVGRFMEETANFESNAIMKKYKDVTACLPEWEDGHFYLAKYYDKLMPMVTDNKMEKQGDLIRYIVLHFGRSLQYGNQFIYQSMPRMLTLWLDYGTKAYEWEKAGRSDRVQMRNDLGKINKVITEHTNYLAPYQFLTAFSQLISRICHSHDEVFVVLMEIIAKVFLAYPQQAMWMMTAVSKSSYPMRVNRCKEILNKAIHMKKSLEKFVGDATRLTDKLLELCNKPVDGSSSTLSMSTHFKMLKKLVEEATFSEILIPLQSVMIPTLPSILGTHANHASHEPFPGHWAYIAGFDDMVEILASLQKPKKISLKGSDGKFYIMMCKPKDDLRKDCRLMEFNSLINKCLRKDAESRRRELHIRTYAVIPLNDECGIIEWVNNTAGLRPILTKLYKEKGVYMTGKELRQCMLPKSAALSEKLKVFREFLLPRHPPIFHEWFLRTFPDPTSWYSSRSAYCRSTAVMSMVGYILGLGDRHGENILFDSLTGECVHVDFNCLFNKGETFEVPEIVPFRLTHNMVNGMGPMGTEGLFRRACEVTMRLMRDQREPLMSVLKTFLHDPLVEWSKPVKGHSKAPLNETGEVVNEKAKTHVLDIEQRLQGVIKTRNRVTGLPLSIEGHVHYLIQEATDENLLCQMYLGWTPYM", "sequence (Q8WXE1 whole entry partner)": "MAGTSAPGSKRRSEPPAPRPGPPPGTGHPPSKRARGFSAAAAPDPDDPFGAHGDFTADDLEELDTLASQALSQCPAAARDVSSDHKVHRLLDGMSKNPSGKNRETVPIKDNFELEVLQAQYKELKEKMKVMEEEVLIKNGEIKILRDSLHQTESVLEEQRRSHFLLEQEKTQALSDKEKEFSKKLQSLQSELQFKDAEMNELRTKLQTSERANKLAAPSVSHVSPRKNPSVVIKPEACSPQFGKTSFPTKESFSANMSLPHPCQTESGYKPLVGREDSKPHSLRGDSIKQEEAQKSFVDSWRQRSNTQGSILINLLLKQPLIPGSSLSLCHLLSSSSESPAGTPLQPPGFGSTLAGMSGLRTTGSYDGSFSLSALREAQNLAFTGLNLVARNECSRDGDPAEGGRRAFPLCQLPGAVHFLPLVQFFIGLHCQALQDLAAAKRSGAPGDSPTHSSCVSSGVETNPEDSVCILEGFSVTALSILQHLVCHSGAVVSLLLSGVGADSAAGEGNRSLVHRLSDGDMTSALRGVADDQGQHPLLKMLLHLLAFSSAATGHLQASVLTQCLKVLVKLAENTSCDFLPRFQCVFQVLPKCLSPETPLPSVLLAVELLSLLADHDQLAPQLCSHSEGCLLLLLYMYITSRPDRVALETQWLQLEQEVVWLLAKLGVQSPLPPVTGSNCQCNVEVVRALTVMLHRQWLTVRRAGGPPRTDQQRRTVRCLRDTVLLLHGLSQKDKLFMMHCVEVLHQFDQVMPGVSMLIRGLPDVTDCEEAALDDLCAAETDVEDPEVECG", "test": "Competitive displacement assay of [18F]-ATRi by Ve-821 in U251 MG cells", "format": "cell-based", "how_it_was_run": "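U251 MG cells were grown in MEM with 10% heat-inactivated FBS and penicillin/streptomycin, then seeded at 10^5 cells 24 h before the assay. The 18F-labelled test tracer (final 0.667 nM) was co-incubated with unlabelled competitor (0–1333 nM) for 1 h at 37 °C. Cells were PBS-washed twice, lysed with 1 N NaOH, and bound 18F was γ-counted. Percent bound was run in triplicate and fitted against competitor concentration.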"}, "[3]": {"system": "U251 MG cells", "test": "In vitro cell uptake", "format": "cell-based, human", "how_it_was_run": "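U251 MG cells were plated at 0.5 million/well the day before, PBS-washed twice, then incubated with 18F-labelled test tracer (6 μCi/well) in MEM at 37 °C for 0–240 min. For blocking, a 100-fold excess of unlabelled ATR inhibitor was co-incubated. At each time point, cells were PBS-washed twice and lysed in 1 M NaOH (10 min, 37 °C), and lysate activity was γ-counted.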"}, "[4]": {"details": "1-octanol / 25 mM phosphate buffered saline pH 7.4"}, "[5]": {"system": "U251 MG xenograft"}, "[6]": {"details": "4 h post injection, healthy athymic nude mice, i.v."}, "[7]": {"test": "Chemical Hydrophobicity Index", "format": "physicochemical", "details": "from HPLC retention time", "how_it_was_run": "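Reverse-phase HPLC retention times were measured for a set of standards with known CHI to build a standard curve. The CHI of the non-radioactive (19F) test compound was calculated from its retention time on that curve.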"}, "[8]": {"test": "Plasma protein binding", "format": "in vitro ADME", "details": "serum", "how_it_was_run": "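Equilibrium dialysis: 500 μM non-radioactive test compound in serum against PBS, 4 h at 37 °C on an orbital shaker at 100 rpm. Samples from both chambers were protein-precipitated (90/10 acetonitrile/water, 0.1% formic acid) and analysed by HPLC with peak integration. % bound = [1 − (buffer conc./plasma conc.)]×100, reported as mean ± SD.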"}, "[9]": {"details": "blocked with 100-fold excess Ve-821 pre-injected 30 min before, 120 min p.i."}}, "note": "pIC50: −log10 of the molar value.", "data": [{"smiles": "CS(=O)(=O)c1ccc(-c2cnc(N)c(C(=O)Nc3ccccc3)n2)cc1", "note": "[Ve-821]", "values": [{"measurement": "pIC50", "setting": "[1]", "result": 7.59}, {"measurement": "pIC50", "setting": "[2]", "result": 7.42}]}, {"smiles": "CS(=O)(=O)c1ccc(-c2cnc(N)c(C(=O)Nc3ccc([18F])cc3)n2)cc1", "note": "[[^18F]-9, 3-amino-N-(4-[^18F]phenyl)-6-(4-(methylsulfonyl)phenyl)pyrazine-2-carboxamide]", "values": [{"measurement": "cell uptake, blocked", "setting": "[3]; U251 MG cells blocked with Ve-821 (100-fold excess), co-incubated 240 min", "result": "0.16±0.1", "unit": "%"}, {"measurement": "cell uptake", "setting": "[3]; U251 MG cells, 240 min incubation with [18F]-ATRi only", "result": "3.5 ± 0.1", "unit": "%"}, {"measurement": "LogPO/W", "setting": "[4]", "result": 1.6}, {"measurement": "clearance from bloodstream (fast phase)", "setting": "2-phase decay curve, healthy mice, i.v.", "result": "< 10", "unit": "min"}, {"measurement": "weighted blood half-life", "setting": "single bolus intravenous injection via tail vein, nude mice, two-phase decay fit", "result": 6.2, "unit": "min"}, {"measurement": "tumor-to-brain ratio", "setting": "[5]; U251 MG xenograft mice", "result": "> 15"}, {"measurement": "kidney uptake", "setting": "[5]; biodistribution, 120 min p.i.", "result": "3.51 ± 0.23", "unit": "%ID/g"}, {"measurement": "liver uptake", "setting": "[5]; biodistribution, 120 min p.i.", "result": "3.68± 1.39", "unit": "%ID/g"}, {"measurement": "blood uptake, blocked", "setting": "[5]; [9]", "result": "0.84 ± 0.3", "unit": "%ID/g"}, {"measurement": "tumor uptake, blocked", "setting": "[5]; [9]", "result": "0.46 ± 0.12", "unit": "%ID/g"}, {"measurement": "blood uptake", "setting": "[5]; unblocked, 120 min p.i., i.v.", "result": "1.85 ± 0.47", "unit": "%ID/g"}, {"measurement": "ex vivo blood stability (tracer stable)", "setting": "[6]", "result": "greater than 97%"}]}, {"smiles": "CS(=O)(=O)c1ccc(-c2cnc(N)c(C(=O)Nc3ccc(F)cc3)n2)cc1", "note": "[compound 5, 3-amino-N-(4-fluorophenyl)-6-(4-(methylsulfonyl)-phenyl)pyrazine-2-carboxamide]", "values": [{"measurement": "CHI value", "setting": "[7]", "result": 76.8}, {"measurement": "fraction unbound at 4 h, 500 μM", "setting": "[8]", "result": "~0.1"}]}]}
